Assay results from ChEMBL document CHEMBL2163251, “Synthesis and pharmacological evaluation of indolinone derivatives as novel ghrelin receptor antagonists” (Bioorg Med Chem, 2012).
pIC50, pKi: −log10 of the molar value. The source made the active and inactive calls. The rule behind the calls is not given here.

Assays:
[1] = target: T1, Growth hormone secretagogue receptor type 1 (Homo sapiens, UniProt Q92847); assay: Antagonist activity at human GHSR1 expressed in CHO-CREluc cells after 4 hrs by Luciferase reporter assay; assay type: functional, cell-based
T1 sequence (Q92847 whole entry): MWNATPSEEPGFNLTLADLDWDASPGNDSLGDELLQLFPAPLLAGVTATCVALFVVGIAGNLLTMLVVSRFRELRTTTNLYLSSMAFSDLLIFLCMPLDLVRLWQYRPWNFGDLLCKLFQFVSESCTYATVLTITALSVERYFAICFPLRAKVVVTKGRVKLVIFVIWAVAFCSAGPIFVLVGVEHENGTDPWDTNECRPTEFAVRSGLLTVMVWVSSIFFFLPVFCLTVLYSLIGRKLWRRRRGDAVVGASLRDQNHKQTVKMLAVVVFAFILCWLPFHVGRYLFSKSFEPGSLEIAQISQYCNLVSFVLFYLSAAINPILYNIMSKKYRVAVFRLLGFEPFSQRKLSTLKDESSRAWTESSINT
How it was run: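 hGHSR1a stably cloned into CHO line carrying CRE-luciferase reporter (six CRE upstream of firefly luciferase). Cells plated in MEM with 10% dialysed FBS. Stimulation medium held 0.1 µM forskolin and 3 nM human ghrelin. Luciferase read by photon counting.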

[2] = target: T1, Growth hormone secretagogue receptor type 1; assay: Displacement of [125I]-ghrelin from human GHSR1 expressed in CHO-CREluc cells after 1 hr by scintillation counting; assay type: cell-based
How it was run: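 Crude membranes from CHO-CREluc-hGHSR1a cells were homogenized in TM buffer (10 mM Tris-HCl pH 7.4, 10 mM MgCl2) and spun at 40,000g. Incubated 1 h in TM buffer with 0.25% BSA and 10% dialysed FBS, 0.25 nM [125I] human ghrelin and increasing compound concentrations. Harvested on PEI-pretreated GF/B filters and washed with cold buffer. Bound radioactivity counted by scintillation.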

Mus musculus [3] = assay: Effect of glucose tolerance in fasted C57/BL6N mouse assessed as inhibition of glucose excursion at 30 mg/kg, po measured after 20 to 120 mins by IPGTT
Rattus norvegicus [4] = assay: Inhibition of ghrelin induced food intake in CD rat at 10 mg/kg, ip administered 30 mins prior to icv ghrelin challenge measured after 4 hrs; assay type: functional; details: route intraperitoneal
How it was run: (§1)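 Adult male CD rats (200–300 g) fitted with lateral-ventricle cannulae. Dosed 10 mg/kg ip 30 min before icv rat ghrelin (10 µg/rat in 15 µl) or saline. Cumulative food intake measured hourly for 4 h, n=6–7 per group.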

Rattus norvegicus [5] = assay: Inhibition of ghrelin-induced gastric emptying in CD rat at 3 mg/kg, ip; assay type: functional; details: Stomach, route intraperitoneal
How it was run: (§2)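 24 h fasted male CD rats dosed ip (vehicle 2 ml/kg), then given rat ghrelin 20 µg/kg iv. BaSO4 meal (75% w/v in 0.5% CMC, 1 ml/100 g) given by gavage. Stomach content weighed at 0 or 60 min and compared with drug-free controls killed at t=0.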

Rattus norvegicus [6] = assay: Inhibition of ghrelin-induced gastric emptying in CD rat at 10 mg/kg, ip; assay type: functional; details: Stomach, route intraperitoneal; how it was run: as §2
[7] = Permeability across human Caco2/TC7 cells assessed as compound recovery; assay type: ADME, cell-based; details: Caco-2, read-out: permeability
[8] = Permeability across human Caco2/TC7 cells compound transport; assay type: ADME, cell-based; details: Caco-2, read-out: permeability
[9] = Drug metabolism in mouse liver microsomes at 5 uM after 24 hrs; assay type: ADME, Microsome; details: read-out: Drug metabolism
How it was run: (§3)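 Compound at 5 µM incubated 24 h with isolated hepatic microsomal fractions from mouse, rat or human.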

[10] = Drug metabolism in rat liver microsomes at 5 uM after 24 hrs; assay type: ADME, Microsome; details: read-out: Drug metabolism; how it was run: as §3
[11] = Drug metabolism in human liver microsomes at 5 uM after 24 hrs; assay type: ADME, Microsome; details: read-out: Drug metabolism; how it was run: as §3
Hepatocyte = assay: Intrinsic clearance in human hepatocytes assessed per million cells at 5 uM; assay type: ADME, cell-based
P-glycoprotein = assay: P-glycoprotein-mediated efflux ratio of the compound; assay type: ADME; details: not told
[12] = Binding affinity at adenosine receptor at 10 uM
[13] = Binding affinity at adrenergic receptor at 10 uM
[14] = Binding affinity at cannbinoids receptor at 10 uM
[15] = Binding affinity at dopamine receptor at 10 uM
[16] = Binding affinity at histamine receptor at 10 uM
[17] = Binding affinity at muscarinic receptor at 10 uM
[18] = Binding affinity at opioids receptor at 10 uM
[19] = Binding affinity at serotonin receptor at 10 uM
[20] = Binding affinity at vasopressin receptor at 10 uM
Rattus norvegicus [21] = assay: Inhibition of ghrelin-induced gastric emptying in ip dosed CD rat; assay type: functional, organism-based; details: Stomach; how it was run: as §2
Rattus norvegicus [22] = assay: Inhibition of gastric emptying in CD rat at 3 mg/kg, ip; assay type: functional; details: Stomach, route intraperitoneal
How it was run: (§4)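 24 h fasted male CD rats dosed ip (vehicle 2 ml/kg), no ghrelin. BaSO4 meal (75% w/v in 0.5% CMC, 1 ml/100 g) given by gavage. Rats killed at 0 or 60 min and stomach content weighed. Result expressed relative to the mean content of drug-free controls killed at t=0.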

Rattus norvegicus [23] = assay: Inhibition of gastric emptying in CD rat at 10 mg/kg, ip; assay type: functional; details: Stomach, route intraperitoneal; how it was run: as §4
Mus musculus [24] = assay: Inhibition of ghrelin-induced food intake in fasted C57/BL6N mouse at 10 mg/kg, ip up to 6 hrs; assay type: functional, organism-based; design: dose 10 mg/kg
How it was run: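 Male C57BL/6 mice fasted overnight and dosed ip 10 mg/kg (vehicle 10 ml/kg) 1 h before refeeding. Cumulative food intake recorded after food return.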

Rattus norvegicus [25] = assay: Inhibition of ghrelin induced food intake in CD rat at 10 mg/kg, ip administered 30 mins prior to icv ghrelin challenge measured after 1 hr; assay type: functional; details: route intraperitoneal; how it was run: as §1
Rattus norvegicus [26] = assay: Inhibition of ghrelin induced food intake in CD rat at 10 mg/kg, ip administered 30 mins prior to icv ghrelin challenge measured after 2 hrs; assay type: functional; details: route intraperitoneal; how it was run: as §1
Rattus norvegicus [27] = assay: Inhibition of ghrelin induced food intake in CD rat at 10 mg/kg, ip administered 30 mins prior to icv ghrelin challenge measured after 3 hrs; assay type: functional; details: route intraperitoneal; how it was run: as §1
Mus musculus [28] = assay: Effect of glucose tolerance in fasted C57/BL6N mouse assessed as inhibition of glucose excursion at 30 mg/kg, po administered 30 mins before glucose challenge measured after 20 to 120 mins by IPGTT; assay type: functional
How it was run: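 Male C57/Bl6N mice fasted 16–18 h, then given 30 mg/kg or vehicle by oral gavage. Fasting glucose read from tail blood 30 min after dosing. Glucose 2 g/kg ip given 30 min later, with glucose measured at 20–120 min. […] calculated by trapezoidal method and expressed as % of vehicle AUC.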

[29] = Binding affinity at receptor at 10 uM

CN(C)[C@@H]1CCN(CC(=O)NC2(c3ccc(Cl)c(Cl)c3)C(=O)Nc3cc(Cl)cc(Cl)c32)C1 (stereo partly drawn)
pIC50 [1]: 7.60

CN(C)[C@H]1CCN(CC(=O)NC2(c3ccc(Cl)c(Cl)c3)C(=O)Nc3cc(Cl)cc(Cl)c32)C1 (stereo partly drawn)
pIC50 [1]: 6.96

CN1CCN(CC(=O)N[C@]2(c3ccc(Cl)cc3)C(=O)Nc3cc(Cl)c(Cl)cc32)CC1
pIC50 [1]: 7.33 | pKi [2]: 6.60

CCC1=C(C)CN(C(=O)NCCc2ccc(S(=O)(=O)NC(=O)N[C@H]3CC[C@H](C)CC3)cc2)C1=O
inhibition (Mus musculus [3]): Active

Cc1ccc2c(c1Cl)C(NC(=O)CN1CCN(C)CC1)(c1ccc(Cl)cc1)C(=O)N2 (racemic)
pIC50 [1]: 5.94

Cc1cc2c(cc1Cl)NC(=O)C2(NC(=O)CN1CCN(C)CC1)c1ccc(Cl)cc1 (racemic)
pIC50 [1]: 6.67 | pKi [2]: 6.41

Cc1cc2c(cc1Cl)NC(=O)C2(NC(=O)CN1CCN(C)CC1)c1cccc(Cl)c1 (racemic)
pIC50 [1]: 5.93

Cc1cc2c(cc1Cl)NC(=O)C2(NC(=O)CN1CCN(C)CC1)c1ccccc1Cl (racemic)
pIC50 [1]: < 5.00

Cc1cc2c(cc1Cl)NC(=O)C2(NC(=O)CN1CCN(C)CC1)c1ccc(Cl)c(Cl)c1 (racemic)
pIC50 [1]: 6.66 | pKi [2]: < 6.00

Cc1cc2c(cc1Cl)NC(=O)C2(NC(=O)CN1CCN(C)CC1)c1ccc(Cl)cc1Cl (racemic)
pIC50 [1]: < 5.00

CCN1CCN(CC(=O)NC2(c3ccc(Cl)cc3)C(=O)Nc3cc(Cl)c(C)cc32)CC1 (racemic)
pIC50 [1]: 6.89 | pKi [2]: 6.54

Cc1cc2c(cc1Cl)NC(=O)C2(NC(=O)CN1CCNCC1)c1ccc(Cl)cc1 (racemic)
pIC50 [1]: < 5.00

Cc1cc2c(cc1Cl)NC(=O)C2(NC(=O)CN1CCN(Cc2ccccc2)CC1)c1ccc(Cl)cc1 (racemic)
pIC50 [1]: < 5.00

Cc1cc2c(cc1Cl)NC(=O)C2(NC(=O)CN1CCN(c2ccncc2)CC1)c1ccc(Cl)cc1 (racemic)
pIC50 [1]: < 5.00

CCN1CCN(CC(=O)NC2(c3ccc(Cl)cc3)C(=O)Nc3cc(Cl)c(Cl)cc32)CC1 (racemic)
pIC50 [1]: 6.96 | pKi [2]: 6.69

CN(C)CCN(C)CC(=O)NC1(c2ccc(Cl)cc2)C(=O)Nc2cc(Cl)c(Cl)cc21 (racemic)
pIC50 [1]: < 5.00

CC1CCN(CC(=O)NC2(c3ccc(Cl)cc3)C(=O)Nc3cc(Cl)c(Cl)cc32)CC1 (racemic)
pIC50 [1]: 5.60

CN1CCN(CC(=O)NC2(c3ccc(Cl)cc3)C(=O)Nc3cc(Cl)c(Cl)c(Cl)c32)CC1 (racemic)
pIC50 [1]: 6.56

CN1CCN(CC(=O)NC2(c3ccc(C(C)(C)C)cc3)C(=O)Nc3cc(Cl)c(Cl)cc32)CC1 (single isomer, unassigned; (+))
pIC50 [1]: 5.83

CCN1CCN(CC(=O)NC2(c3ccc(Cl)c(Cl)c3)C(=O)Nc3cc(Cl)cc(Cl)c32)CC1 (single isomer, unassigned; (+))
inhibition in vivo at 10 mg/kg (Rattus norvegicus [4]): 53% | inhibition in vivo at 3 mg/kg (Rattus norvegicus [5]): 55% | inhibition in vivo at 10 mg/kg (Rattus norvegicus [6]): 62% | pIC50 [1]: 8.15 | pKi [2]: 8.10 | recovery [7]: 51.8% | Papp [8]: 0.385 ×10⁻⁶ cm/s | metabolised at 24 h, 5 µM [9]: 44% | metabolised at 24 h, 5 µM [10]: 45% | metabolised at 24 h, 5 µM [11]: 41% | CLint (Hepatocyte): 0.097 mL/h/10⁶ cells | efflux ratio (P-glycoprotein): 6.6 | Activity [12]: inactive | Activity [13]: inactive | Activity [14]: inactive | Activity [15]: inactive | Activity [16]: inactive | Activity [17]: inactive | Activity [18]: inactive | Activity [19]: inactive | Activity [20]: inactive | inhibition (Rattus norvegicus [21]): Dose-dependent effect | inhibition in vivo at 3 mg/kg (Rattus norvegicus [22]): 68% | inhibition in vivo at 10 mg/kg (Rattus norvegicus [23]): 55% | inhibition (Mus musculus [24]): Active | inhibition in vivo at 10 mg/kg (Rattus norvegicus [25]): 58% | inhibition in vivo at 10 mg/kg (Rattus norvegicus [26]): 60% | inhibition in vivo at 10 mg/kg (Rattus norvegicus [27]): 61% | inhibition in vivo at 30 mg/kg (Mus musculus [28]): 32% | Activity [29]: inactive

C=CCN1CCN(CC(=O)NC2(c3ccc(Cl)c(Cl)c3)C(=O)Nc3cc(Cl)cc(Cl)c32)CC1 (single isomer, unassigned; (+))
pIC50 [1]: 7.42 | pKi [2]: 6.92

CN1CCCN(CC(=O)NC2(c3ccc(Cl)c(Cl)c3)C(=O)Nc3cc(Cl)cc(Cl)c32)CC1 (single isomer, unassigned; (+))
pIC50 [1]: 7.19

CN(C)C1CCN(CC(=O)NC2(c3ccc(Cl)c(Cl)c3)C(=O)Nc3cc(Cl)cc(Cl)c32)CC1 (single isomer, unassigned; (+))
pIC50 [1]: 6.62

CCN1CCCC(CC(=O)NC2(c3ccc(Cl)c(Cl)c3)C(=O)Nc3cc(Cl)cc(Cl)c32)C1 (single isomer, unassigned; (+))
pIC50 [1]: 7.33

CCN1CCN(CC(=O)NC2(c3ccc(Cl)c(Cl)c3)C(=O)Nc3cc(Cl)cc(Cl)c32)CC1=O (single isomer, unassigned; (+))
pIC50 [1]: 5.56

CCN1CCC(CC(=O)NC2(c3ccc(Cl)c(Cl)c3)C(=O)Nc3cc(Cl)cc(Cl)c32)CC1 (single isomer, unassigned; (+))
pIC50 [1]: 9.00 | pKi [2]: 8.52 | efflux ratio (P-glycoprotein): 58

CN1CCN(CC(=O)NC2(c3ccc(Cl)cc3)C(=O)Nc3cc(Cl)ccc32)CC1 (single isomer, unassigned; (+))
pIC50 [1]: 6.85

CN1CCN(CC(=O)NC2(c3ccc(Cl)cc3)C(=O)Nc3c(Cl)cc(Cl)cc32)CC1 (single isomer, unassigned; (+))
pIC50 [1]: 5.86

CN1CCN(CC(=O)NC2(c3ccc(Cl)c(Cl)c3)C(=O)Nc3cc(Cl)ccc32)CC1 (single isomer, unassigned; (+))
pIC50 [1]: 6.95

CN1CCN(CC(=O)NC2(c3ccc(Cl)cc3)C(=O)Nc3cc(Cl)cc(Cl)c32)CC1 (single isomer, unassigned; (+))
pIC50 [1]: 7.14 | pKi [2]: 7.36

CN1CCN(CC(=O)NC2(c3ccc(Cl)c(Cl)c3)C(=O)Nc3cc(Cl)cc(Cl)c32)CC1 (single isomer, unassigned; (+))
pIC50 [1]: 7.62

COc1ccc(C2(NC(=O)CN3CCN(C)CC3)C(=O)Nc3cc(Cl)c(Cl)cc32)cc1 (single isomer, unassigned; (+))
pIC50 [1]: 6.15

Cc1cc2c(cc1Cl)C(NC(=O)CN1CCN(C)CC1)(c1ccc(Cl)cc1)C(=O)N2 (single isomer, unassigned; (+))
pIC50 [1]: 6.60

COc1ccc(C2(NC(=O)CN3CCN(C)CC3)C(=O)Nc3cc(Cl)c(C)cc32)cc1 (single isomer, unassigned; (+))
pIC50 [1]: 6.28

CN1CCN(CC(=O)NC2(c3ccc(Cl)cc3)C(=O)Nc3cc(Cl)c(Cl)cc32)CC1 (single isomer, unassigned; (-))
pIC50 [1]: < 5.00
